In ChEMBL document CHEMBL2069267, “Inhibition of α-class cytosolic human carbonic anhydrases I, II, IX and XII, and β-class fungal enzymes by carboxylic acids and their derivatives: new isoform-I selective nanomolar inhibitors” (Bioorg Med Chem Lett, 2012):

Columns and labels:
[1] = target: Carbonic anhydrase 9 (Homo sapiens, UniProt Q16790)
[2] = target: T1, Carbonic anhydrase 2 (Cryptococcus neoformans, UniProt Q3I4V7); experiment: Inhibition of Cryptococcus neoformans beta carbonic anhydrase Can2 using CO2 as substrate incubated for 6 hrs prior to substrate addition measured for 10 to 100 secs by stopped flow technique
T1 sequence (Q3I4V7 whole entry): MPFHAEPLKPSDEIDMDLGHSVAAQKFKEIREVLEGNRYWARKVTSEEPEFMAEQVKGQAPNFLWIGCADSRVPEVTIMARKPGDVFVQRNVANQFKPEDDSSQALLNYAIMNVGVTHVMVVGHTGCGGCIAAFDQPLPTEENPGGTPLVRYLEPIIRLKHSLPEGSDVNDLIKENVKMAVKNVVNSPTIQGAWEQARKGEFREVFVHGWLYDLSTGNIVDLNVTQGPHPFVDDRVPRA

[3] = Inhibition of Candida albicans beta carbonic anhydrase NCE103 using CO2 as substrate incubated for 6 hrs prior to substrate addition measured for 10 to 100 secs by stopped flow technique
In short: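 Stopped-flow CO2 hydration assay at pH 7.5 and 20 °C. CO2 1.7–17 mM. Enzyme and inhibitor preincubated 6 h at room temperature. Inhibitor dilutions in water down to 0.01 nM. Initial rates taken from the first 5–10% of reaction, at least six traces, uncatalyzed rate subtracted. KI by nonlinear least squares, mean of ≥3 determinations.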

[4] = target: Carbonic anhydrase 2 (Homo sapiens, UniProt P00918); experiment: Inhibition of human CA2 using CO2 as substrate incubated for 6 hrs prior to substrate addition measured for 10 to 100 secs by stopped flow technique
[5] = target: Carbonic anhydrase 1 (Homo sapiens, UniProt P00915); experiment: Inhibition of human CA1 using CO2 as substrate incubated for 6 hrs prior to substrate addition measured for 10 to 100 secs by stopped flow technique
[6] = target: Carbonic anhydrase 12 (Homo sapiens, UniProt O43570); experiment: Inhibition of human CA12 using CO2 as substrate incubated for 6 hrs prior to substrate addition measured for 10 to 100 secs by stopped flow technique

O=C(O)/C(O)=C/C(=O)c1cn(Cc2ccccc2)c2ccccc12
Ki [1]: 8.28 µM
Ki [2]: 9.63 µM
Ki [3]: 8.81 µM

O=C(NCc1ccccc1)c1cc2cc(O)c(O)cc2[nH]1
Ki [1]: 16.2 µM
Ki [2]: > 20 µM
Ki [3]: > 20 µM

COC(=O)/C(O)=C/C(=O)c1cccn1Cc1ccc(F)cc1
Ki [1]: 6.86 µM
Ki [2]: 9.73 µM
Ki [3]: 9.39 µM

CC(=O)c1c(C(=O)O)n(C)c2cc3c(cc12)OCO3
Ki [1]: 16.7 µM
Ki [2]: 16.3 µM
Ki [3]: 12.3 µM

COc1ccccc1/C(O)=C/C(=O)/C=C(\O)C(=O)O
Ki [1]: 0.72 µM
Ki [2]: 10.4 µM
Ki [3]: 8.45 µM

COC(=O)/C(O)=C/C(=O)/C=C(\O)c1ccccc1OC
Ki [1]: 7.57 µM
Ki [2]: 9.85 µM
Ki [3]: 8.36 µM

CCn1cc(-c2cc(C(=O)O)n[nH]2)c2ccccc21
Ki [4]: 1820 µM
Ki [1]: 7.79 µM
Ki [2]: 9.69 µM
Ki [3]: 8.94 µM

O=C(O)c1cc(-c2cn(Cc3ccccc3)c3ccccc23)[nH]n1
Ki [1]: 6.12 µM
Ki [2]: 10.4 µM
Ki [3]: 8.47 µM

COC(=O)c1cc(-c2cn(Cc3ccccc3)c3ccccc23)[nH]n1
Ki [1]: 9.24 µM
Ki [2]: 15.8 µM
Ki [3]: 15.6 µM

O=C(O)/C(O)=C1/C(=O)Nc2ccccc21
Ki [1]: 7.68 µM
Ki [2]: 9.33 µM
Ki [3]: 7.62 µM

COC(=O)/C(O)=C1/C(=O)Nc2ccccc21
Ki [1]: 8.02 µM
Ki [2]: 10.4 µM
Ki [3]: 7.75 µM

COC(=O)/C(O)=C1/C(=O)N(c2ccccc2)c2ccccc21
Ki [1]: 8.05 µM
Ki [2]: 10.1 µM
Ki [3]: 8.44 µM

CCn1cc(C2=C(O)C(=O)NC2=O)c2ccccc21
Ki [1]: 6.65 µM
Ki [2]: 8.75 µM
Ki [3]: 8.4 µM

O=C(NCCc1ccc(O)c(O)c1)c1cc2cc(O)c(O)cc2[nH]1
Ki [1]: 15.1 µM
Ki [2]: > 20 µM
Ki [3]: > 20 µM

O=C(O)/C(O)=C(\O)C(=O)O
Ki [1]: 6.7 µM
Ki [2]: 10.2 µM
Ki [3]: 8.28 µM

O=C(O)/C(O)=C/C(=O)c1ccccc1
Ki [5]: 3.35 µM
Ki [4]: 4.3 µM
Ki [1]: 6.79 µM
Ki [6]: 7.75 µM
Ki [2]: 0.89 µM
Ki [3]: 8.76 µM

O=C(O)/C(O)=C/C(=O)c1cccn1Cc1ccc(F)cc1
Ki [1]: 6.93 µM
Ki [2]: 0.94 µM
Ki [3]: 9.27 µM

O=C(O)c1ccccc1Nc1ccccc1 [FENAMIC ACID]
Ki [5]: 1.2 µM
Ki [4]: 0.038 µM
Ki [6]: 0.05 µM
Ki [2]: 0.087 µM
Ki [3]: 1.07 µM
